Assays:
[1] = test system: OVCAR-5; assay: Growth inhibition of human OVCAR5 cells assessed as cell growth at 10 uM after 48 hrs by sulforhodamine B assay; assay type: functional; details: OVCAR-5, 48 h, read-out: Activity
[2] = test system: Rattus norvegicus; assay: Antiinflammatory activity in Wistar rat assessed as inhibition of carrageenan-induced paw edema at 0.05 mmol/kg, po administered 30 mins prior challenge measured after 5 hrs; assay type: functional
Summary of the method: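 Wistar rats of either sex, 150–175 g, fasted 16 h, 6 per group. Dosed orally at 0.05 mmol/kg, suspended in 1% CMC in water (10 ml/kg). 30 min later, 0.1 ml of 1% carrageenan in saline injected subplantar into the left hind paw. Paw volume read by plethysmometer at 0, 3 and 5 h. % inhibition = (1 − Vt/Vc) × 100 against the vehicle group.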

[3] = test system: ACHN; assay: Growth inhibition of human ACHN cells after 48 hrs by sulforhodamine B assay; assay type: functional
Summary of the method: (§1)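 NCI 60-cell-line panel grown in RPMI-type medium with 5% fetal calf serum and 2 mM L-glutamine. Cells preincubated 24 h, then exposed continuously for 48 h to compound in DMSO at 10^-4 to 10^-8 M (five 10-fold levels). Growth read by SRB protein stain. GI50 is the concentration giving a 50% reduction in net protein increase relative to control cells.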

[4] = Growth inhibition of human EKVX cells assessed as cell growth at 10 uM after 48 hrs by sulforhodamine B assay; assay type: functional; details: read-out: Activity
[5] = test system: CCRF-CEM; assay: Growth inhibition of human CCRF-CEM cells after 48 hrs by sulforhodamine B assay; assay type: functional, cell-based; summary of the method: as §1
[6] = test system: SF-295; assay: Growth inhibition of human SF295 cells assessed as cell growth at 10 uM after 48 hrs by sulforhodamine B assay; assay type: functional; details: SF-295, 48 h, read-out: Activity
[7] = test system: IGROV-1; assay: Growth inhibition of human IGROV1 cells after 48 hrs by sulforhodamine B assay; assay type: functional; details: IGROV-1, 48 h; summary of the method: as §1
[8] = test system: SK-MEL-5; assay: Growth inhibition of human SK-MEL-5 cells after 48 hrs by sulforhodamine B assay; assay type: functional; details: SK-MEL-5, 48 h
Summary of the method: (§2)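 NCI 60-cell-line panel. Cells were grown in medium with 5% fetal calf serum and 2 mM L-glutamine, then preincubated 24 h in plates. Compounds were added from DMSO at five 10-fold concentrations from 100 to 0.01 µM and left on cells continuously for 48 h. Cell growth was read by sulforhodamine B protein stain. GI50 is the concentration that halves net protein increase relative to control cells.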

[9] = test system: UACC-257; assay: Growth inhibition of human UACC257 cells after 48 hrs by sulforhodamine B assay; assay type: functional; details: UACC-257, 48 h
Summary of the method: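 NCI 60-line panel. Cells were grown in medium with 5% fetal calf serum and 2 mM L-glutamine and preincubated 24 h in plates. Compound in DMSO was added at 10^-4 to 10^-8 M (five 10-fold levels), with continuous exposure for 48 h. Growth was read by SRB protein staining. GI50 is the concentration giving 50% reduction in net protein increase versus control cells.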

[10] = test system: SNB-19; assay: Growth inhibition of human SNB19 cells assessed as cell growth at 10 uM after 48 hrs by sulforhodamine B assay; assay type: functional; details: SNB-19, 48 h, read-out: Activity
[11] = test system: UACC-62; assay: Growth inhibition of human UACC62 cells assessed as cell growth at 10 uM after 48 hrs by sulforhodamine B assay; assay type: functional; details: UACC-62, 48 h, read-out: Activity
Summary of the method: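 Single-dose NCI screen. Tumor lines were cultured in medium with 5% fetal calf serum and 2 mM L-glutamine, preincubated 24 h, then given compound in DMSO. After 48 h continuous exposure, cell growth was estimated by sulforhodamine B protein assay.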

[12] = test system: HCT-15; assay: Growth inhibition of human HCT15 cells assessed as cell growth at 10 uM after 48 hrs by sulforhodamine B assay; assay type: functional; details: HCT-15, 48 h, read-out: Activity
[13] = test system: HCT-116; assay: Growth inhibition of human HCT116 cells assessed as cell growth at 10 uM after 48 hrs by sulforhodamine B assay; assay type: functional; details: HCT-116, 48 h, read-out: Activity
[14] = test system: NCI-H460; assay: Growth inhibition of human NCI-H460 cells assessed as cell growth at 10 uM after 48 hrs by sulforhodamine B assay; assay type: functional; details: NCI-H460, 48 h, read-out: Activity
[15] = test system: 786-0; assay: Growth inhibition of human 786-0 cells after 48 hrs by sulforhodamine B assay; assay type: functional; details: 786-0, 48 h; summary of the method: as §1
[16] = Growth inhibition of human NCI-ADR-RES cells after 48 hrs by sulforhodamine B assay; assay type: functional; summary of the method: as §2
[17] = test system: HOP-62; assay: Growth inhibition of human HOP62 cells after 48 hrs by sulforhodamine B assay; assay type: functional; details: HOP-62, 48 h; summary of the method: as §1
[18] = test system: OVCAR-4; assay: Growth inhibition of human OVCAR4 cells after 48 hrs by sulforhodamine B assay; assay type: functional; details: OVCAR-4, 48 h; summary of the method: as §2
[19] = test system: CAKI-1; assay: Growth inhibition of human CAKI-1 cells after 48 hrs by sulforhodamine B assay; assay type: functional; details: CAKI-1, 48 h; summary of the method: as §1
[20] = test system: NCI-H23; assay: Growth inhibition of human NCI-H23 cells assessed as cell growth at 10 uM after 48 hrs by sulforhodamine B assay; assay type: functional; details: NCI-H23, 48 h, read-out: Activity
[21] = test system: LOX IMVI; assay: Growth inhibition of human LOXIMVI cells assessed as cell growth at 10 uM after 48 hrs by sulforhodamine B assay; assay type: functional; details: read-out: Activity
[22] = test system: Malme-3M; assay: Growth inhibition of human MALME-3M cells assessed as cell growth at 10 uM after 48 hrs by sulforhodamine B assay; assay type: functional; details: read-out: Activity
[23] = test system: HCT-116; assay: Growth inhibition of human HCT116 cells after 48 hrs by sulforhodamine B assay; assay type: functional; details: HCT-116, 48 h; summary of the method: as §1
[24] = test system: MDA-MB-468; assay: Growth inhibition of human MDA-MB-468 cells assessed as cell growth at 10 uM after 48 hrs by sulforhodamine B assay; assay type: functional; details: MDA-MB-468, 48 h, read-out: Activity
[25] = test system: RXF 393; assay: Growth inhibition of human RXF393 cells assessed as cell growth at 10 uM after 48 hrs by sulforhodamine B assay; assay type: functional; details: RXF 393, 48 h, read-out: Activity
[26] = test system: CCRF-CEM; assay: Growth inhibition of human CCRF-CEM cells assessed as cell growth at 10 uM after 48 hrs by sulforhodamine B assay; assay type: functional; details: read-out: Activity
[27] = test system: HCT-15; assay: Growth inhibition of human HCT15 cells after 48 hrs by sulforhodamine B assay; assay type: functional; details: HCT-15, 48 h; summary of the method: as §1
[28] = test system: SF-268; assay: Growth inhibition of human SF268 cells assessed as cell growth at 10 uM after 48 hrs by sulforhodamine B assay; assay type: functional; details: SF-268, 48 h, read-out: Activity
[29] = read-out: LC50 (the source's name)

## CCc1ccc(C2=NN(c3ccc(S(C)(=O)=O)cc3)C(=O)CC2)cc1
[1]
  growth at 10 µM: 48.7%
[2]
  inhibition in vivo at 50 µmol/kg: 65.7%
[3]
  GI50: 8.59 µM
  LC50 (concentration killing 50% of starting cells): > 100 µM
  TGI: > 100 µM
[4]
  growth at 10 µM: 60.4%
[5]
  GI50: 2.31 µM
  TGI: > 100 µM
[5]; [29]
  CC50: > 100 µM
[6]
  growth at 10 µM: 9.24%
[7]
  GI50: 1480 nM
  LC50: > 100 µM
  TGI: 55.2 µM
[8]
  GI50: 1480 nM
  LC50: 35.7 µM
  TGI: 11.2 µM
[9]
  GI50: 3.3 µM
  LC50 (concentration killing 50% of cells): > 100 µM
  TGI: 61.5 µM
[10]
  growth at 10 µM: 51.5%
[11]
  growth at 10 µM: 38%
[12]
  growth at 10 µM: 22.1%
[13]
  growth at 10 µM: 15.7%
[14]
  growth at 10 µM: 10.6%
[15]
  GI50: 5130 nM
  LC50: > 100 µM
  TGI: 80.3 µM
[16]
  GI50: 400 nM
  LC50: > 100 µM
  TGI: 3.34 µM
[17]
  GI50: 4300 nM
  TGI: > 100 µM
[17]; [29]
  CC50: > 100 µM
[18]
  GI50: 10 nM
  LC50: > 100 µM
  TGI: > 100 µM
[19]
  GI50: 1000 nM
  LC50 (lethal concentration, 50% cell kill): > 100 µM
  TGI: 8.22 µM
[20]
  growth at 10 µM: -4.83%
[21]
  growth at 10 µM: 35%
[22]
  growth at 10 µM: 38.8%
[23]
  GI50: 730 nM
  LC50 (concentration killing 50% of cells): > 100 µM
  TGI: > 100 µM
[24]
  growth at 10 µM: 50.7%
[25]
  growth at 10 µM: 27.4%
[26]
  growth at 10 µM: 15.3%
[27]
  GI50: 1900 nM
  LC50: > 100 µM
  TGI: > 100 µM
[28]
  growth at 10 µM: 42.8%

## O=c1[nH]cc(F)c(=O)[nH]1 [FLUOROURACIL]
[3]
  GI50: 0.29 µM
[5]
  GI50: 9.79 µM
[7]
  GI50: 1220 nM
[8]
  GI50: 460 nM
[9]
  GI50: 3.55 µM
[15]
  GI50: 720 nM
[16]
  GI50: 310 nM
[17]
  GI50: 390 nM
[18]
  GI50: 4430 nM
[19]
  GI50: 70 nM
[23]
  GI50: 220 nM
[27]
  GI50: 110 nM
